# Source: ChEMBL document CHEMBL1131607, “Synthesis of 7-arylmorphinans. Probing the "address" requirements for selectivity at opioid delta receptors” (J Med Chem, 1998)
# Tests used:
# [1] = target: Delta-type opioid receptor (Mus musculus) (UniProt P32300); assay: Inhibition of [D-Ala2,D-Leu5]-enkephalin (DADLE) activity in the electrically stimulated mouse vas deferens
# Procedure, shortened: (§1)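 Antagonism in electrically stimulated smooth muscle, hydrochloride salts. Test ligand 100 nM preincubated for 15 min before the standard agonist: DADLE (δ) in mouse vas deferens, morphine (μ) and ethylketazocine (κ) in guinea pig ileal longitudinal muscle. IC50 ratio = agonist IC50 with test compound / control agonist IC50. Ke (nM) = [antagonist]/(IC50 ratio − 1).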
# Cavia porcellus [2] = species on record: Cavia porcellus; assay: (§2) Compound was tested for opioid agonist activity in the electrically stimulated guinea pig ileal longitudinal muscle(GPI); type: functional, Muscle tissue
# Procedure, shortened: (§3)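 Electrically stimulated guinea pig ileal longitudinal muscle or mouse vas deferens, hydrochloride salts. Weak agonists tested at a single 1 μM concentration, reported as percent of maximal response (±SE). Full agonists run at four to six concentrations to give a concentration-response curve compared with a standard agonist in the same tissue. IC50 = agonist concentration giving half-maximal response; a negative value means enhanced twitch amplitude.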
# Mus musculus [3] = species on record: Mus musculus; assay: (§4) Compound was tested for opioid agonist activity in the electrically stimulated mouse vas deferens(MVD); type: functional; procedure, shortened: as §3
# [4] = target: Mu-type opioid receptor (Cavia porcellus) (UniProt P97266); assay: Compound was tested for opioid antagonist activity in the electrically stimulated GPI preparation, against morphine (Opioid receptor mu 1); type: functional; procedure, shortened: as §1
# Chain of Mu-type opioid receptor (Cavia porcellus) (P97266 whole entry): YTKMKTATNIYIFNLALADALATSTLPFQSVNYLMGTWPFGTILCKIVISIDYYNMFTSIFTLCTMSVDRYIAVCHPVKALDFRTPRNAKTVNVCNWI
# [5] = target: Kappa-type opioid receptor (Cavia porcellus) (UniProt P41144); assay: Antagonist activity against electrically stimulated guinea pig ileum Opioid receptor kappa 1; type: functional, tissue-based; procedure, shortened: as §1
# Chain of Kappa-type opioid receptor (Cavia porcellus) (P41144 whole entry): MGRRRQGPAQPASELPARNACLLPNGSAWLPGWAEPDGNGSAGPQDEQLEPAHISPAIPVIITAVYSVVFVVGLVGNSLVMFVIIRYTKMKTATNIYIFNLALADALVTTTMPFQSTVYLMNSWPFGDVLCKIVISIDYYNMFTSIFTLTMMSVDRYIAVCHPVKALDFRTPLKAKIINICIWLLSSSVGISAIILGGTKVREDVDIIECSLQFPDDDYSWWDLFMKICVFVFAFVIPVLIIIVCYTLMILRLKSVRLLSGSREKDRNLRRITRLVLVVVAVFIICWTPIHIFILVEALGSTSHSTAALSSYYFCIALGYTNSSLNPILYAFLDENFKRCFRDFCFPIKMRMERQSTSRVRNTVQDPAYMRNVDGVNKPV
# Mus musculus [6] = species on record: Mus musculus; assay: as §4; type: functional, organism-based; procedure, shortened: as §3
# Cavia porcellus [7] = species on record: Cavia porcellus; assay: as §2; type: functional, organism-based; conditions: Muscle tissue; procedure, shortened: as §3
# Chain of Delta-type opioid receptor (Mus musculus) (P32300 whole entry): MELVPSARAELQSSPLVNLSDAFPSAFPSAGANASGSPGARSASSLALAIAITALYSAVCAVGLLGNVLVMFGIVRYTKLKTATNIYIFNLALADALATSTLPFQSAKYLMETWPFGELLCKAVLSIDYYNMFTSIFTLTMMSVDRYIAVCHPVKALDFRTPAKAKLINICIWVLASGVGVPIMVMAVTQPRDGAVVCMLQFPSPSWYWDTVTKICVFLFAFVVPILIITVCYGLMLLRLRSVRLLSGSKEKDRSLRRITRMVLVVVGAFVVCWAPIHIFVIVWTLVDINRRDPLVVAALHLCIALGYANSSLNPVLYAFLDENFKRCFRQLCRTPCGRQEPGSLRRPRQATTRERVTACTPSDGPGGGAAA
Structure (SMILES),IC50 ratio [1],Ke (Cavia porcellus [2]),Ke (Mus musculus [3]),Max response (Cavia porcellus [2]),Max response (Mus musculus [3]),IC50 ratio [4],IC50 ratio [5],IC50 (Mus musculus [6]),IC50 (Cavia porcellus [7])
O=C1[C@@H](c2ccccc2)C[C@H]2[C@H]3Cc4ccc(O)c5c4[C@@]2(CCN3C2CC2)[C@H]1O5,17.6,,,,,,,,
Oc1ccc2c3c1O[C@H]1c4[nH]c5ccccc5c4C[C@@]4(O)[C@@H](C2)N(CC2CC2)CC[C@]314 [NALTRINDOLE],,29 nM,0.13 nM,,,,,,
CN1CC[C@]23c4c5ccc(O)c4O[C@H]2C(=O)[C@@H](c2ccccc2)C[C@H]3[C@H]1C5,0.97,,,53.9%,29.2%,1.05,0.75,,
CN1CC[C@]23c4c5ccc(O)c4O[C@H]2[C@@H](O)[C@@H](c2ccc(Br)cc2)CC3[C@H]1C5 (some centres not stated),1.17,,,10%,15.2%,1.2,1.76,,
CC(=O)O[C@H]1[C@@H](c2ccccc2)CC2[C@H]3Cc4ccc(O)c5c4[C@@]2(CCN3C)[C@H]1O5 (some centres not stated),1.02,,,24%,34.3%,0.9,1.08,,
CN1CC[C@]23c4c5ccc(O)c4O[C@H]2C(=O)C(c2ccccc2)(c2ccccc2)CC3[C@H]1C5 (some centres not stated),2.34,,,9.7%,5.4%,1.69,1.01,,
Oc1ccc2c3c1O[C@H]1[C@@H](O)[C@@H](c4ccccc4)CC4[C@@H](C2)N(C2CC2)CC[C@@]341 (some centres not stated),3.03,,,,,,,,
CN1CC[C@]23c4c5ccc(O)c4O[C@H]2[C@@H](O)[C@@H](c2ccccc2)CC3[C@H]1C5 (some centres not stated),,,,23.2%,,1.85,1.9,178 nM,
CN1CC[C@]23c4c5ccc(O)c4O[C@H]2[C@@H](O)[C@@H](c2cccc([N+](=O)[O-])c2)CC3[C@H]1C5 (some centres not stated),0.99,,,49.3%,56.1%,0.34,1.05,,
CC(=O)O[C@H]1[C@@H](c2ccccc2)CC2[C@H]3Cc4ccc(O)c5c4[C@@]2(CCN3C2CC2)[C@H]1O5 (some centres not stated),6.38,,,,21.1%,,,,118 nM
O=[N+]([O-])c1cccc([C@H]2CC3[C@H]4Cc5ccc(O)c6c5[C@@]3(CCN4C3CC3)[C@@H](O6)[C@H]2O)c1 (some centres not stated),4.17,,,,,,,,
